In ChEMBL document CHEMBL1129405, “In vitro and in vivo evaluation of 6-azido-2',3'-dideoxy-2'-fluoro-beta-D-arabinofuranosylpurine and N6-methyl-2',3'-dideoxy-2'-fluoro-beta-D-arabinofuranosyladenine as prodrugs of the anti-HIV nucleosides 2'-F-ara-ddA and 2'-F-ara-ddI” (J Med Chem, 1996):

How the values were obtained:
[1] = test system: Mus musculus; assay: The ratio of AUC / dose (mM.h/uMol)/kg at 112 mg/kg dose after intravenous administration in mice brain; AUC/Dose (uM); type: ADME, organism-based; design: dose 112 mg/kg, route intravenous; settings: in vivo
Procedure, shortened: (§1)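 Female NIH-Swiss mice (24-28 g), tail-vein injection of 112 mg/kg (437 µmol/kg) in saline (15 mg/mL); three mice per time point, ether anesthesia, exsanguination by heart puncture; serum and brain (homogenized 1:1 g:mL in ice-cold isotonic 0.05 M phosphate, pH 7.4) assayed by HPLC, UV 260 nm. Noncompartmental analysis of mean concentrations; AUC by Lagrange interpolation, extrapolated via terminal slope (last 3-5 points); t1/2 = 0.693/λz; AUC normalized to µmol/kg dose.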

[2] = test system: Mus musculus; assay: The ratio of AUC / dose (mM.h/uMol)/kg at 112 mg/kg dose after intravenous administration in mice serum; AUC/Dose (uM); type: ADME, organism-based; design: dose 112 mg/kg, route intravenous; settings: in vivo; procedure, shortened: as §1
[3] = test system: Mus musculus; assay: The ratio of AUC / dose (mM.h/umol)/kg at 112 mg/kg dose after intravenous administration in mice serum; type: ADME, organism-based; design: dose 112 mg/kg, route intravenous; settings: in vivo; procedure, shortened: as §1
[4] = test system: Mus musculus; assay: The ratio of AUC / dose (mM.h/uMol)/kg at 112 mg/kg dose after oral administration in mice serum; AUC/Dose (uM); type: ADME, organism-based; design: dose 112 mg/kg, route oral; settings: in vivo
[5] = test system: Mus musculus; assay: Pharmacokinetic parameter AUC was measured at 112 mg/kg dose by intravenous administration in mice brain; AUC (mM.h); not detected; type: ADME, organism-based; design: dose 112 mg/kg, route intravenous; settings: in vivo; procedure, shortened: as §1
[6] = test system: Mus musculus; assay: Pharmacokinetic parameter AUC was measured at 112 mg/kg dose by intravenous administration using FMAddA as substrate in mice brain; AUC 0-r (mM.h); not detected; type: ADME, organism-based; design: dose 112 mg/kg, route intravenous; settings: in vivo; procedure, shortened: as §1
[7] = test system: Mus musculus; assay: Pharmacokinetic parameter AUC was measured at 55 mg/kg dose by oral in mice brain; AUC (mM.h); not detected; type: ADME, organism-based; design: dose 55 mg/kg, route oral; settings: in vivo
[8] = test system: Mus musculus; assay: t1/2 was measured at 55 mg/kg dose by oral administration in mice brain; t1/2 (h); not detected; type: ADME, organism-based; design: dose 55 mg/kg, route oral; settings: in vivo
[9] = (§2) The ratio of AUC /dose (uM); type: ADME
[10] = as §2; type: ADME; remark: listed apart in the source
[11] = (§3) The ratio of AUC /dose(uM); not detected; type: ADME
[12] = The ratio of AUC /dose(uM); type: ADME
[13] = as §3; type: ADME; remark: listed apart in the source
[14] = test system: Mus musculus; assay: t1/2 was measured AT 112 mg/kg dose by intravenous administration in mice brain; not detected; settings: in vivo

Structure (SMILES): CNc1ncnc2c1ncn2C1OC(CO)CC1F (stereo not drawn)
- Ratio [1]: 0.09
- Ratio [2]: 0.68

Structure (SMILES): [N-]=[N+]=Nc1ncnc2c1ncn2C1OC(CO)CC1F (stereo not drawn)
- Ratio [1]: 0.06
- Ratio [3]: 1.01
- Ratio [4]: 0.19

Structure (SMILES): OCC1CC(F)C(n2cnc3c(O)ncnc32)O1 (stereo not drawn)
- AUC [5]: Not detected
- AUC [6]: Not detected
- AUC [7]: Not detected
- T1/2 [8]: Not detected
- Ratio [9]: 0.48
- Ratio [10]: 0.13
- Ratio [11]: Not detected
- Ratio [12]: 0.046
- Ratio [13]: Not detected
- T1/2 [14]: Not detected

Structure (SMILES): Nc1ncnc2c1ncn2[C@@H]1O[C@H](CO)C[C@@H]1F [LODENOSINE]
- Ratio [1]: 0.02
- Ratio [2]: 0.04
- Ratio [4]: 0.005
